Calls of active or inactive are those of the source. The calls are words filed in the database; no cut-off is given here.
Columns and labels:
PBMC [1] = test: Induction of IFNalpha production in human PBMC at 1 uM; assay type: functional
In short: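 Donor PBMC from blood bank isolated over Ficoll-Hypaque and kept in RPMI 1640 with 10% FBS, L-glutamine and penicillin/streptomycin. 10⁶ cells/well were stimulated with compound at single final concentration for 24 h (37 °C, 5% CO₂). Supernatant IFN-α was measured by Luminex multicytokine bead kit. Values are a composite across several healthy donors.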

Macrophage [2] = test: Induction of IL6 production in macrophages of TLR7 knockout mouse; assay type: functional, cell-based
Macrophage [3] = test: Induction of TNFalpha production in macrophages of TLR7 knockout mouse; assay type: functional, cell-based
PBMC [4] = test: Induction of IFNalpha production in human PBMC; assay type: functional, cell-based
In short: (§1)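 Ficoll-Hypaque-isolated human PBMC were held in RPMI 1640 with 10% FBS, L-glutamine and pen/strep, 10⁶ cells/well. They were treated for 24 h with a compound dilution series going down to 10 nM. Supernatant IFN-α was read by Luminex bead assay. Data are a composite of three donors. EC₅₀ came from non-linear regression curve fit.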

PBMC [5] = test: Maximal IFNalpha production in human PBMC at 10 uM; assay type: functional; in short: as §1
Macrophage [6] = test: Induction of IL12 production in macrophages of TLR7 knockout mouse; assay type: functional, cell-based

| Structure (SMILES) | Activity (PBMC [1]) | Activity (Macrophage [2]) | Activity (Macrophage [3]) | EC50 (PBMC [4]) | Activity (PBMC [5]) | Activity (Macrophage [6]) |
| --- | --- | --- | --- | --- | --- | --- |
| CCOC(=O)Nc1nc2c(N)nc(OCCOC)nc2n1Cc1ccccc1 | 1.03 pg/mL |  |  |  |  |  |
| COCCOc1nc(N)c2nc(NCCCO)n(Cc3ccccc3)c2n1 | 113.18 pg/mL | inactive | inactive | 3.2 µM | 206 pg/mL | inactive |
| CCNc1nc2c(N)nc(OCCOC)nc2n1Cc1ccccc1 | 80.3 pg/mL | inactive | inactive | 4.42 µM | 141 pg/mL | inactive |
| COCCOc1nc(N)c2[nH]c(=O)n(Cc3ccccc3)c2n1 | 418 pg/mL |  |  | 0.14 µM | 220 pg/mL |  |
| COCCOc1nc(N)c2nc(N(CCO)CCO)n(Cc3ccccc3)c2n1 | 0.82 pg/mL |  |  |  |  |  |
| COCCOc1nc(N)c2nc(N3CCOCC3)n(Cc3ccccc3)c2n1 | 0.41 pg/mL |  |  |  |  |  |
| COCCOc1nc(N)c2nc(NCCc3ccccc3)n(Cc3ccccc3)c2n1 | 1.33 pg/mL |  |  |  |  |  |
| COCCOc1nc(N)c2nc(NCCO)n(Cc3ccccc3)c2n1 | 99.21 pg/mL | inactive | inactive | 5.33 µM | 168 pg/mL | inactive |
| COCCOc1nc(N)c2nc(N)n(Cc3ccccc3)c2n1 |  |  |  | > 10 µM | 132 pg/mL |  |
| CCCCNc1nc2c(N)nc(OCCOC)nc2n1Cc1ccccc1 | 0.73 pg/mL |  |  |  |  |  |
| CCCNc1nc2c(N)nc(OCCOC)nc2n1Cc1ccccc1 | 8.8 pg/mL |  |  |  |  |  |
| COCCOc1nc(N)c2nc(NN)n(Cc3ccccc3)c2n1 | 0.21 pg/mL |  |  |  |  |  |
| COCCOc1nc(N)c2nc(NCCN3CCOCC3)n(Cc3ccccc3)c2n1 | 110.48 pg/mL | inactive | inactive | 0.79 µM | 176 pg/mL | inactive |
